Results from different studies.
Protocols differ between the studies behind these lines.
Target: Death-associated protein kinase 2 (DAPK2, Homo sapiens, UniProt Q9UIK4)

`CCN(CC)CCNC(=O)c1c(C)[nH]c(/C=C2\C(=O)Nc3ccc(F)cc32)c1C` has an inhibition of 30% (enzyme activity, inhibitor; 0.3 µM).
For `CCN(CC)c1ccc(C2=NNC(=O)CC2C)cc1[N+](=O)[O-]` (stereo not shown), the remaining activity was 99% (enzyme activity, inhibitor; 10 µM).
For `O=C(Nc1ccc(Oc2ccc(F)cc2)cc1)N1CCc2ncccc2[C@H]1c1ccc(F)cc1`, the remaining binding was 100% (cell-free assay, competition with immobilised ligand; 1 µM).
The inhibition of `Cc1ccc(Nc2nccc(N(C)c3ccc4c(C)n(C)nc4c3)n2)cc1S(N)(=O)=O` is reported as -4% (enzyme activity, inhibitor; 10 µM).
For `N[C@H]1CCN(c2nccc(-c3cnn4ncccc34)n2)C1`, the remaining binding was 98% (binding; 1 µM).
For `Cc1ccc(NC(=O)c2ccc(C)c(C(F)(F)F)c2)cc1C#Cc1nn(C2CCC(O)CC2)c2ncnc(N)c12` (stereo not shown), the remaining signal was 95% (cell-free assay; 10 µM).
With `O=C1NC(=O)c2cc(Nc3ccc(F)cc3)c(Nc3ccc(F)cc3)cc21` the remaining signal was 96.7% (cell-free assay; 0.5 µM).
`CNC(=O)c1cc(Oc2ccc(NC(=O)Nc3ccc(Cl)c(C(F)(F)F)c3)cc2)ccn1` gave an inhibition of 6% (enzyme activity, inhibitor; 10 µM).
For `CC(C)(C)c1nc2c(s1)c1nc(N)ncc1c1ccc(NS(=O)(=O)c3c(F)cccc3F)c(F)c12`, the remaining activity was 81% (enzyme activity, inhibitor, radiometric; 1 µM).
The remaining binding of `CS(=O)(=O)NCC[C@H](NC(=O)c1cncc2c1cnn2-c1ccc(F)cc1)c1ccnc(S(C)(=O)=O)c1` is reported as 100% (cell-free assay, competition with immobilised ligand; 1 µM).
For `CN1CC(Oc2cnc(C#N)cc2-c2ccn3nc(NC(=O)C4CC4)cc3c2)C1`, the inhibition was 0% (enzyme activity, inhibitor; 1 µM).
For `COc1cc(Cl)c(C(=O)N[C@@H](CN[C@H]2CC[C@@H](N)CC2)Cc2ccc(C#N)cc2)cc1-c1ccc(CN[C@H](C)c2ccc(C)cc2)o1`, the remaining activity was 123% (enzyme activity, inhibitor; 1 µM).
`C[C@@H]1CN(c2cc(-c3nn(C)c4ccc(OC5(C)CC5)cc34)ncn2)C[C@H](C)O1` gave a remaining binding of 89% (cell-free assay, competition with immobilised ligand; 1 µM).
`CCCS(=O)(=O)Nc1ccc(F)c(C(=O)c2c[nH]c3ncc(-c4ccc(Cl)cc4)cc23)c1F` gave an inhibition of under 10% (enzyme activity, inhibitor; 1 µM).
`CC(C)(O)c1cncc(-c2nc3ccc(F)cc3n2C2CC2)c1` gave a remaining binding of 100% (cell-free assay, competition with immobilised ligand; 1 µM).
The remaining activity of `Cc1sc(C(=O)NC2COC2)cc1-n1cc(NC(=O)Nc2c(F)cccc2Cl)cn1` is reported as 99.5% (enzyme activity, inhibitor; 10 µM).
